Results reported in ChEMBL document CHEMBL2176896, “Phthalazine derivatives containing imidazole rings behave as Fe-SOD inhibitors and show remarkable anti-T. cruzi activity in immunodeficient-mouse mode of infection” (J Med Chem, 2012).
Active and inactive are the calls of the source. The calls are words filed in the database; no cut-off is given here.

What was measured:
[1] = biological target: Superoxide dismutase [Cu-Zn] (Homo sapiens, UniProt P00441); test: Inhibition of SOD1 in human erythrocytes by spectrophotometry; format: cell-based
How it was run: (§1)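 Enzyme from sonicated parasites in STE buffer, pH 7.8, or human erythrocyte CuZn-SOD. Activity measured as NBT reduction by superoxide (Beyer–Fridovich): methionine, NBT, Triton X-100 and riboflavin, with A560 read before and after 10 min of light. Compounds tested at 1–100 μM. Mean of five; IC50 by linear regression from Kc.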

[2] = Toxicity against african green monkey Vero cells; format: cell-based, Chlorocebus sabaeus
[3] = Selectivity index, ratio of IC50 for african green monkey Vero cells to IC50 for Trypanosoma cruzi IRHOD/VO/2008/SN3 epimastigotes; format: toxicity, cell-based; settings: Vero cells versus Trypanosoma cruzi epimastigotes, read-out: Ratio IC50
[4] = Selectivity index, ratio of IC50 for african green monkey Vero cells to IC50 for Trypanosoma cruzi IRHOD/VO/2008/SN3 intracellular amastigotes; format: toxicity, cell-based; settings: read-out: Ratio IC50
[5] = Selectivity index, ratio of IC50 for african green monkey Vero cells to IC50 for Trypanosoma cruzi IRHOD/VO/2008/SN3 blood trypomastigotes; format: toxicity, cell-based; settings: Vero cells versus Trypanosoma cruzi blood trypomastigotes, read-out: Ratio IC50
[6] = Selectivity index, ratio of IC50 for african green monkey Vero cells to IC50 for Trypanosoma cruzi IRHOD/VO/2008/SN3 axenic amastigotes; format: toxicity, cell-based; settings: Vero cells versus Trypanosoma cruzi axenic amastigotes, read-out: Ratio IC50
[7] = tested on: Trypanosoma cruzi; test: Antitrypanosomal activity against Trypanosoma cruzi IRHOD/VO/2008/SN3 […] amastigotes infected in african green monkey Vero cells incubated for 72 hrs; format: functional, organism-based; settings: IRHOD/VO/2008/SN3, Vero
[8] = tested on: Trypanosoma cruzi; test: Antitrypanosomal activity against Trypanosoma cruzi IRHOD/VO/2008/SN3 metacyclic forms infected in african green monkey Vero cells assessed as inhibition of trypomastigotes level at IC25 level 0.5 to 10 days; format: functional
How it was run: (§2)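 Vero cells in RPMI infected with metacyclic forms at 10:1. Compounds added at IC25 immediately after infection for 12 h at 37 °C, 5% CO2, then washed off. Cultures grown 10 days with fresh medium every 48 h. Giemsa slides scored for % infected cells and amastigotes per cell (>100 cells); trypomastigotes in medium counted. Mean of four.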

[9] = tested on: Trypanosoma cruzi; test: Antitrypanosomal activity against Trypanosoma cruzi IRHOD/VO/2008/SN3 metacyclic forms infected in african green monkey Vero cells assessed as inhibition of intracellular amastigotes replication at IC25 level 0.5 to 10 days; format: functional; how it was run: as §2
[10] = tested on: Trypanosoma cruzi; test: (§3) Antitrypanosomal activity against Trypanosoma cruzi IRHOD/VO/2008/SN3 metacyclic forms infected in BALB/c mouse model of acute Chagas disease assessed as reduction parasitemia at 5 mg/kg/day, ip administered for 5 consecutive days starting on day 7 post infection until day 12 post infection and measured on day 40 post infection; format: functional; design: scale not given: the % may be the effect or the level left; settings: route intraperitoneal
How it was run: (§4)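 Groups of six female BALB/c mice (6–8 weeks, 25–30 g) inoculated ip with 5 × 10^5 metacyclic trypomastigotes. Dosed ip at 5 or 15 mg/kg/day on days 7–12 pi; untreated infected controls. Mandibular-vein blood (5 μL in 495 μL PBS) counted every 3 days for 40 days in a Neubauer chamber, as parasites/mL.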

[11] = tested on: Trypanosoma cruzi; test: as §3, with “15 to 20” for “40”; format: functional; design: scale not given: the % may be the effect or the level left; how it was run: as §4
[12] = tested on: Trypanosoma cruzi; test: Antitrypanosomal activity against Trypanosoma cruzi IRHOD/VO/2008/SN3 isolated from mouse blood trypomastigotes incubated for 24 hrs; format: functional, organism-based; settings: IRHOD/VO/2008/SN3, Blood
How it was run: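 Blood from BALB/c mice 7 days post-infection, drawn by cardiac puncture into 3.8% citrate (7:3). Compounds in PBS at 10, 25 and 50 μM final, mixed with infected blood (~1 × 10^6 parasites/mL). Shaken 10 min at room temperature, held 24 h at 4 °C. Parasites counted at 1:100 dilution against a PBS control.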

[13] = (§5) Toxicity in Trypanosoma cruzi IRHOD/VO/2008/SN3 metacyclic forms infected BALB/c mouse model of acute Chagas disease assessed as mortality incidence at 5 mg/kg/day, ip administered for 5 consecutive days starting on day 7 post infection until day 12 post infection and measured 40 days post infection; format: organism-based; design: route intraperitoneal; settings: BALB/c, in vivo, read-out: Activity
How it was run: (§6)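 Female BALB/c mice (6–8 wk, 25–30 g), six per group, were infected ip with 5 × 10^5 metacyclic trypomastigotes from infected mouse blood. Once infection was confirmed, compound was given ip daily on days 7–12 pi. An infected untreated group served as control. Deaths were recorded during treatment, and parasitemia was counted in mandibular-vein blood every 3 days up to day 40 pi.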

[14] = tested on: Trypanosoma cruzi; test: Antitrypanosomal activity against Trypanosoma cruzi IRHOD/VO/2008/SN3 epimastigotes incubated for 72 hrs; settings: IRHOD/VO/2008/SN3, 72 h
[15] = tested on: Trypanosoma cruzi; test: Antitrypanosomal activity against Trypanosoma cruzi IRHOD/VO/2008/SN3 metacyclic forms infected in african green monkey Vero cells assessed as inhibition of infection rate at IC25 level 0.5 to 10 days; format: functional; how it was run: as §2
[16] = tested on: Trypanosoma cruzi; test: as §3, with “chronic” for “acute”, “disease subjected to 3 cycles of immunosuppression with 50 mg/kg cyclophosphamide monohydrate for 3 consecutive weeks” for “disease”, “as” for “as reduction”, “parasitemia reactivation level” for “parasitemia”, “150” for “40”; format: functional
How it was run: (§7)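 Female BALB/c mice (6–8 wk, 25–30 g), six per group, were infected ip with 5 × 10^5 metacyclic trypomastigotes from infected mouse blood and dosed ip daily on days 7–12 pi. From day 120 pi a subgroup got three 4-day cycles of cyclophosphamide 50 mg/kg, 3 days apart. Parasites were counted by Neubauer chamber the day after cycle three in 5 μL mandibular-vein blood (1:100 PBS). Reactivation was scored against the matching non-immunosuppressed group; three experiments.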

[17] = tested on: Trypanosoma cruzi; test: as §3, with “25” for “40”; format: functional, organism-based; how it was run: as §4
[18] = tested on: Trypanosoma cruzi; test: Effect on glucose metabolism in Trypanosoma cruzi IRHOD/VO/2008/SN3 epimastigotes assessed as excreted acetate level at IC25 level incubated for 96 hrs at 28 degC by [1H]NMR spectroscopy
[19] = tested on: Trypanosoma cruzi; test: Effect on glucose metabolism in Trypanosoma cruzi IRHOD/VO/2008/SN3 epimastigotes assessed as excreted L-alanine level at IC25 level incubated for 96 hrs at 28 degC by [1H]NMR spectroscopy
[20] = Selectivity index, ratio of IC50 for SOD1 in human erythrocytes to IC50 for Trypanosoma cruzi IRHOD/VO/2008/SN3 epimastigotes Iron superoxide dismutase; format: cell-based
[21] = Inhibition of Trypanosoma cruzi IRHOD/VO/2008/SN3 epimastigotes Iron superoxide dismutase by spectrophotometry; how it was run: as §1
[22] = tested on: Trypanosoma cruzi; test: Induction of ultrastructural modifications in Trypanosoma cruzi Maracay at IC25 level incubated for 96 hrs by transmission electron microscopy; format: functional, organism-based
How it was run: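 Maracay epimastigotes at 5 × 10^5 cells/mL exposed at IC25 for 96 h. Pellets washed in PBS, fixed in 2% paraformaldehyde/glutaraldehyde in 0.05 M cacodylate (pH 7.4) for 4 h at 4 °C, then examined by TEM.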

[23] = tested on: Trypanosoma cruzi; test: Effect on glucose metabolism in Trypanosoma cruzi IRHOD/VO/2008/SN3 epimastigotes assessed as excreted ethanol level at IC25 level incubated for 96 hrs at 28 degC by [1H]NMR spectroscopy
[24] = tested on: Trypanosoma cruzi; test: Effect on glucose metabolism in Trypanosoma cruzi IRHOD/VO/2008/SN3 epimastigotes assessed as excreted L-lactate level at IC25 level incubated for 96 hrs at 28 degC by [1H]NMR spectroscopy
[25] = tested on: Trypanosoma cruzi; test: Antitrypanosomal activity against Trypanosoma cruzi IRHOD/VO/2008/SN3 intracellular amastigotes infected in african green monkey Vero cells incubated for 72 hrs; format: functional, organism-based; settings: IRHOD/VO/2008/SN3, Vero
How it was run: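 Vero cells (1 × 10^4/well) grown 2 days on coverslips, then infected with metacyclic forms at 10:1 for 24 h at 37 °C. Extracellular parasites washed off. Compounds at 1–100 μM for 72 h in RPMI with 10% FBS. Amastigotes counted on methanol-fixed, Giemsa-stained slides against untreated cultures. Mean of four determinations; IC50.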

[26] = tested on: Trypanosoma cruzi; test: Effect on glucose metabolism in Trypanosoma cruzi IRHOD/VO/2008/SN3 epimastigotes assessed as excreted succinate level at IC25 level incubated for 96 hrs at 28 degC by [1H]NMR spectroscopy
[27] = tested on: Trypanosoma cruzi; test: Antitrypanosomal activity against Trypanosoma cruzi IRHOD/VO/2008/SN3 metacyclic forms infected in BALB/c mouse model of acute Chagas disease assessed as reduction in parasitemia level at 15 mg/kg/day, ip administered for 5 consecutive days starting on day 7 post infection until day 12 post infection and measured on day 15 post infection relative to untreated control; format: functional; design: scale not given: the % may be the effect or the level left; settings: route intraperitoneal; how it was run: as §4
[28] = tested on: Trypanosoma cruzi; test: Antitrypanosomal activity against Trypanosoma cruzi IRHOD/VO/2008/SN3 metacyclic forms infected in BALB/c mouse model of chronic Chagas disease subjected to 3 cycles of immunosuppression with 50 mg/kg cyclophosphamide monohydrate for 3 consecutive weeks assessed as parasitemia reactivation level at 15 mg/kg/day, ip administered for 5 consecutive days starting on day 7 post infection until day 12 post infection and measured on day 150 post infection; format: functional; how it was run: as §7
[29] = tested on: Trypanosoma cruzi; test: as §5; format: organism-based; design: route intraperitoneal; settings: in vivo, 960 h; how it was run: as §6
[30] = tested on: Trypanosoma cruzi; test: (§8) Antitrypanosomal activity against Trypanosoma cruzi IRHOD/VO/2008/SN3 metacyclic forms infected in BALB/c mouse model of chronic Chagas disease subjected to 3 cycles of immunosuppression with 50 mg/kg cyclophosphamide monohydrate for 3 consecutive weeks assessed as change in IgG absorbance level at 15 mg/kg/day, ip administered for 5 consecutive days starting on day 7 post infection until day 12 post infection and measured on day 150 post infection by ELISA; format: functional
How it was run: (§9)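 Infected, treated mice (ip 5 or 15 mg/kg/day, days 7–12 pi) kept to day 120. Half then given three 4-day cycles of cyclophosphamide at 50 mg/kg with 3-day gaps; the rest left untreated. Serum IgG measured by ELISA on parasite-excreted Fe-SOD antigen: 1:100 serum, anti-IgG peroxidase 1:1000, OPD, A492, in triplicate. Reported as immunosuppressed minus non-immunosuppressed OD.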

[31] = tested on: Trypanosoma cruzi; test: as §8, with “at 5” for “at 15”; format: functional; how it was run: as §9
[32] = tested on: Trypanosoma cruzi; test: as §3, with “at 15” for “at 5”; format: functional; design: scale not given: the % may be the effect or the level left; settings: route intraperitoneal; how it was run: as §4
[33] = tested on: Trypanosoma cruzi; test: Inhibition of Trypanosoma cruzi IRHOD/VO/2008/SN3 epimastigotes Iron superoxide dismutase at 50 uM by spectrophotometry; how it was run: as §1

Chain of Superoxide dismutase [Cu-Zn] (P00441 whole entry): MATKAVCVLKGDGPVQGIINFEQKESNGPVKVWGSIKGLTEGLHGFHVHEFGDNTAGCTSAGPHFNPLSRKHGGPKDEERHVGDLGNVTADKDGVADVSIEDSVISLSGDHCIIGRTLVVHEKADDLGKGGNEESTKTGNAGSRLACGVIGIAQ

Row | Compound | IC50 [1] [µM] | IC50 [2] [µM] | selectivity ratio [3] | selectivity ratio [4] | selectivity ratio [5] | selectivity ratio [6] | IC50 [7] [µM] | inhibition (INH) [8] [%] | inhibition (INH) [9] [%] | IC50 [12] [µM] | IC50 [14] [µM] | inhibition (INH) [15] [%] | Activity [18] [%] | Activity [19] | Ratio IC50 [20] | IC50 [21] [µM] | Activity [22] | Activity [23] | Activity [24] [%] | IC50 [25] [µM] | also measured
1 | c1ccc2c(NCCc3cnc[nH]3)nnc(NCCc3cnc[nH]3)c2c1 | 125 | 324 | 24.9 | 17.9 | 14.4 | 21.3 | – | – | – | – | – | – | – | – | – | – | – | – | – | – | –
2 | O=C(Cn1ccnc1[N+](=O)[O-])NCc1ccccc1 [BENZNIDAZOLE] | – | – | – | – | – | – | 18.9 | 41.6 | 12.5 | 16.4 | 15.9 | 39.4 | – | – | – | – | – | – | – | – | Activity [10]: 16.7%; Activity ([11]; route intraperitoneal): 15.3%; mortality at 960 h [13]: 20%; Activity [16]: 36%; Activity [17]: Active
3 | c1ccc2c(NCCCn3ccnc3)nnc(NCCCn3ccnc3)c2c1 | 66 | 302 | 17.3 | 18.2 | 17.8 | 24.2 | 12.4 | 57.8 | 41.1 | 16.9 | 17.4 | 51.5 | -21 | inactive | 1.6 | 41.7 | Active | inactive | -24 | 16.6 | Activity [26]: inactive
4 | Clc1nnc(NCCCn2ccnc2)c2ccccc12 | 83.1 | 437 | 49.6 | 49.1 | 42.8 | 41.2 | 10.6 | 73.9 | 55.8 | 10.2 | 8.8 | 80.3 | -54 | -27% | 5.8 | 14.4 | Active | -16% | -38 | 8.9 | Activity [27]: 64%; Activity [11]: Active; Activity [28]: 8%; Activity [29]: Non-toxic; deltaA [30]: 0.0096; deltaA [31]: 0.0143; Activity [32]: 61%; inhibition [33]: 100%; Activity [16]: 21%; Activity [17]: Active; Activity [26]: inactive
5 | Clc1nnc(NCCc2c[nH]cn2)c2ccccc12 | 71.5 | 427 | 49.1 | 45.5 | 46.5 | 42.3 | 10.1 | 85.1 | 62.9 | 9.2 | 8.7 | 83.9 | -21 | -13% | 5.5 | 12.9 | Active | -12% | -33 | 9.4 | Activity [27]: 59%; Activity [11]: Active; Activity [28]: 4%; Activity [29]: Non-toxic; deltaA [30]: 0.0067; deltaA [31]: 0.0103; Activity [32]: 74%; inhibition [33]: 100%; Activity [16]: 9%; Activity [17]: Active; Activity [26]: inactive
6 | c1ccc2c(NCCc3c[nH]cn3)nnc(NCCc3c[nH]cn3)c2c1 | – | – | – | – | – | – | 15.2 | 63.8 | 48.7 | 22.5 | 13 | 65.1 | -10 | inactive | 2.6 | 48 | Active | inactive | -15 | 18.1 | Activity [26]: inactive
